Compound activity as filed in PubChem BioAssay.
The list is not random: actives were taken first. Their share in the collection is about 4.1%.
KCNK3 inh = human KCNK3 channel inhibition, primary screen; CHO-KCNK3 thallium flux, FluxOR fluorescence; active compounds read low; B-score at 10 µM; actives 0.84% (n = 340,000);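 active = B-score under library mean minus 4 SD, starting fluorescence ratio at most library mean plus 5 SD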;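 also: more negative B-score means stronger inhibition of thallium flux through KCNK3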
KCNQ1 block = human KCNQ1 channel inhibition; P51787; CHO-K1 KCNQ1, FluxOR thallium flux fluorescence; active compounds read high; B-score at 10 µM; actives 1.3% (n = 310,000);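 active = compounds whose thallium flux B-score, printed positive for inhibition, exceeds three library SD while starting fluorescence stays within three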;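 also: channel opened by potassium depolarization with thallium stimulus after 20 min compound exposure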
hERG rescue = compounds protecting human hERG from proarrhythmic drug block; Q12809; activation (rescue from dofetilide block), less the hit threshold, % at 10 µM; actives 0.51% (n = 310,000); CHO-hERG, FluxOR thallium flux, dofetilide IC70 present;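 active = activation above the mean of controls blocked by dofetilide plus 5 SD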;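 also: thallium influx through hERG after potassium depolarization seen as dye fluorescence rise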
KCNK9 block = blocks the human KCNK9 two-pore domain potassium channel. HEK293 KCNK9, FluxOR thallium flux fluorescence; active compounds read low. B-score at 10 µM. actives 1.2% (n = 310,000);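 active = ratio B-score over 3 SD below the library mean, with starting fluorescence within 5 SD of its mean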;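 also: negative B-score means less thallium flux so channel inhibition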
KCNQ1 pot = human KCNQ1 channel potentiation or activation; actives 0.35% (n = 310,000); AID 2648; B-score at 10 µM; P51787; CHO-K1 KCNQ1, thallium flux FluxOR fluorescence; active compounds read high;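 active = fluorescence ratio B-score, a plate-corrected score, at least three library SD, with initial intensity B-score within 5 SD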
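Medium – assay buffer, equal DMSO in all wells · Material – CHO-K1 cell line with stable KCNQ1 potassium channel expression · Signal – kinetic FluxOR thallium fluorescence, 10-s 1-Hz baseline, 110-s post-stimulus read · Compound – single concentration per compound, DMSO matched to controls · Schedule – 37 °C overnight plating, 90-min dark dye load, 20-min compound pretreatment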
Cl transport mod = modulates chloride dependent transport by human KCC2. AID 1456. actives 2.2% (n = 190,000). B-score of Tl+ flux slope (higher = more flux/activation; lower = inhibition) at 10 µM. KCC2 cells, thallium flux FluoZin-2 fluorescence;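 active = thallium flux slope and its plate-corrected score both differing from the plate sample mean at a set confidence after two filtering rounds, in either direction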;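 also: slope of fluorescence scaled to starting intensity during 10 to 20 s after thallium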
Target sequence (Q9H2X9 whole entry, looked up): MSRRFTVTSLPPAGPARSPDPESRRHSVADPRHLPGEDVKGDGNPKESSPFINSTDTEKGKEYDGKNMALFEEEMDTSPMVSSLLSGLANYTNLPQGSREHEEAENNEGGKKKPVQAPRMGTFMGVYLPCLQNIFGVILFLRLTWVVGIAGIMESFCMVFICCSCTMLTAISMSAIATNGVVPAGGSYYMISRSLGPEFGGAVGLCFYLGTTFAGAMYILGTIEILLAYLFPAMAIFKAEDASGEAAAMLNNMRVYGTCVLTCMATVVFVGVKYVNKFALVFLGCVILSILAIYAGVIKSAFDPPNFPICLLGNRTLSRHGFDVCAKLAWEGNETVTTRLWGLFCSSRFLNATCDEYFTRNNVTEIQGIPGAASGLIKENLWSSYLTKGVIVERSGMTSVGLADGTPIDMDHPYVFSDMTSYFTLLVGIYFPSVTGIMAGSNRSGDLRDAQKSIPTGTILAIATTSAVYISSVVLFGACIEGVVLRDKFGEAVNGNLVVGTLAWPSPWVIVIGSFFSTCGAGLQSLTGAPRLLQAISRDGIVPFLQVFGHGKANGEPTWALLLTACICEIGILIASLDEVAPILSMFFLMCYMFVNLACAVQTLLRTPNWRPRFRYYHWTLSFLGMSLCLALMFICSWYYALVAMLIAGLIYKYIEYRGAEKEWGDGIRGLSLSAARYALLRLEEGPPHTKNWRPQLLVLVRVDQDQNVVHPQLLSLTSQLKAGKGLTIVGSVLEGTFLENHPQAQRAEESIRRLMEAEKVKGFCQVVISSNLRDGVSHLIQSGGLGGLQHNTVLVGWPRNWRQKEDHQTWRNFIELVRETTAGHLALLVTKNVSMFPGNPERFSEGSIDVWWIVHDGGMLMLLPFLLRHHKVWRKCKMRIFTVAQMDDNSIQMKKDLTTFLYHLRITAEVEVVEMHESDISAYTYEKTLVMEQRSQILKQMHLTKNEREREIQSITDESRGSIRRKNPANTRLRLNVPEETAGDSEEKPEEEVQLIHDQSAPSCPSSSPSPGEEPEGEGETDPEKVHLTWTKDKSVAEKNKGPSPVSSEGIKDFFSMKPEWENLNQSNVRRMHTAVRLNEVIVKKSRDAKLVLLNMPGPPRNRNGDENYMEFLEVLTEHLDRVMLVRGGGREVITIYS
Active calls of the source: *; i = inactive; · = no result given.

SMILES | KCNK3 inh | KCNQ1 block | hERG rescue | KCNK9 block | KCNQ1 pot | Cl transport mod
CCN(CC)CCNC(=O)C(=O)NCC1OCCN1S(=O)(=O)c1cccs1 (stereo not given) | i | i | -10.8 | i | i | ·
CCCn1c(=O)c2ccccc2n2c(SCC(=O)N3CCc4ccccc4C3)nnc12 | i | i | -6.3 | i | i | -4.13*
CCN1C(=C(C#N)C#N)C=Cc2cc(C)ccc21 | i | i | -6.3 | i | i | 1.19
CCOc1ccc(Br)cc1S(=O)(=O)Nc1ccc(C(=O)Nc2ccc(C)cc2)cc1 | i | i | -3.5 | -7.07* | i | 0.707
COc1ccc(C(=O)c2no[n+]([O-])c2C(=O)c2ccc(OC)cc2)cc1 | i | i | -38.2 | i | i | -0.393
CCCN(CCC)C(=O)CSc1nc2c(sc(=S)n2-c2ccc(OCC)cc2)c(=O)[nH]1 | i | 7* | -8.9 | i | i | -2.12
CCCCCCc1cc2cc(C(N)=O)c(=N)oc2cc1O | · | 29* | -58.9 | i | i | i
c1csc(C2Nc3ccccc3-c3nc4ccccc4n32)c1 (stereo not given) | i | i | -14.2 | i | i | -0.679
N#CC1=C(N)NC(SCC(=O)c2ccc(Br)cc2)=C(C#N)C12CCCCC2 | i | 12* | -26.3 | i | i | -2.83
O=C(CCNS(=O)(=O)c1ccc(Br)cc1)Nc1cccc(F)c1 | i | i | -4.8 | i | i | ·
N#Cc1nc(Cc2cccc3ccccc23)oc1NCCCn1ccnc1 | i | i | -10.3 | i | i | -3.43*
C/C(=N\NC(=O)c1cc2ccccc2cc1O)c1ccc(C)o1 | i | i | 8.9* | i | 26* | ·
NC(=O)NC(=O)COC(=O)c1ccc(Cl)c(S(=O)(=O)N(Cc2ccccc2)c2ccc(Cl)cc2)c1 | i | i | -9.5 | i | i | -0.666
CCCCCCC(=O)Nc1nc(C)c(-c2csc(Nc3cc(OC)ccc3OC)n2)s1 | i | i | -10.1 | i | i | 1.18
C/C(=N\OCc1ccc(C#N)cc1)c1cc2ccccc2o1 | i | i | -10.2 | i | i | -0.258
CCC(C)c1ccccc1NC(=O)c1cc2cccc([N+](=O)[O-])c2[nH]1 (stereo not given) | i | 8* | -10.9 | i | i | 0.465
COc1cccc(OCCNC(=O)Nc2cc(F)c(F)cc2Cl)c1 | i | i | 6.1* | i | i | -1.59
CCCn1nc(C(=O)NNC(=O)CCCOc2ccc(C)cc2)c2ccccc2c1=O | i | i | -4.0 | i | i | ·
CC(C)(C)NC(=O)CN(C(=O)c1snc(C(=O)NC2CCCCC2)c1N)c1ccc(F)cc1 | i | i | -11.0 | i | i | ·
O=C(COc1ccc2c(c1)OCO2)Nc1nncs1 | i | i | -5.6 | i | i | ·
Cn1c2ccccc2c2nnc(SCC(=O)Nc3cccc(C(=O)O)c3)nc21 | i | i | -7.7 | i | i | ·
Fc1ccccc1N1CCN(c2nc(-c3cccs3)nc3ccccc23)CC1 | i | i | -16.0 | -7.59* | i | -1.03
CCn1c(O)c(N=NC(=O)CNc2cccc(C)c2)c2ccccc21 | i | i | 1.7 | i | i | 5.56*
CCC1CCCCN1C(=S)NC(=O)c1ccc([N+](=O)[O-])cc1 (stereo not given) | i | i | 16.3* | i | 18* | 45.6*
Cc1cccc(NC(=S)NCC(C)CSc2ccc(Cl)cc2)c1 (stereo not given) | i | 9* | -26.5 | i | i | -2.27
SMILES | KCNK3 inh | KCNQ1 block | hERG rescue | KCNK9 block | KCNQ1 pot | Cl transport mod
CCC1CCCCN1C(=S)NC(=O)c1cccc([N+](=O)[O-])c1 (stereo not given) | i | i | 19.6* | i | 28* | ·
CCN(CC)S(=O)(=O)c1cc(NC(=O)C(C)N2CCN(Cc3ccc4c(c3)OCO4)CC2)ccc1C (stereo not given) | i | i | -7.0 | i | i | 0.726
COc1ccccc1NS(=O)(=O)c1ccc(C(=O)NCC(c2ccc(F)cc2)N2CCOCC2)cc1 (stereo not given) | i | · | · | · | · | ·
O=P(Cc1cc(Br)cc(Br)c1OCCO)(c1ccccc1)c1ccccc1 | i | i | -10.1 | -6.75* | i | -1.18
COc1ccc(NC(=O)Nc2ccc3c(c2)C(=O)N([C@@H](C)CO)C[C@@H](C)[C@@H](CN(C)S(=O)(=O)c2cn(C)cn2)O3)cc1 | i | · | · | · | · | ·
CS(=O)(=O)N1CCN(c2ccccc2[N+](=O)[O-])CC1 | i | i | -5.8 | i | i | -0.0215
CN(CC(=O)N1CCCCCC1)S(=O)(=O)c1cccc2cccnc12 | i | i | -4.8 | i | i | ·
CC(=NC1CCCC1)c1c(C)[nH]n(-c2nc3ccccc3s2)c1=O | i | i | 6.2* | i | i | 0.841
CCOC(=O)CSc1nc2c(sc(=S)n2-c2ccc(OCC)cc2)c(=O)[nH]1 | i | i | -7.5 | i | i | -3.9
Cc1cc(C)c2ccc(C)[n+]([O-])c2c1O | i | i | -7.0 | i | 8* | 0.475
COc1ccccc1C(CCNCc1ccc(N(C)C)cc1)c1ccc(OC(C)C)cc1 (stereo not given) | i | 10* | -26.8 | i | i | ·
COc1ccc(NC(=O)Cn2c(=O)sc3ccccc32)cc1 | i | i | -2.5 | i | i | 1.71
COc1ccc(C2CC(c3ccc(F)cc3)=NN2c2ccccc2)cc1OC (stereo not given) | i | 12* | -2.7 | i | i | ·
S=c1nc(-c2ccccc2)n(CCCn2ccnc2)c2c1CCCC2 | i | i | -6.7 | i | i | 0.931
COc1ccc(/C=N/NC(=O)Nc2cccc3nsnc23)cc1OC | i | i | -13.4 | -6.58* | i | 0.771
C/C(=N\OCc1nc2ccccc2c(=O)n1/N=C/c1cc(C)cc([N+](=O)[O-])c1O)c1ccccc1 | i | 9* | -16.2 | i | i | -0.0875
Cc1cc(NS(=O)(=O)c2ccc(Nc3nc(-c4sc(NC(=O)c5ccccc5)nc4C)cs3)cc2)no1 | · | 7* | -15.6 | i | i | ·
O=C(/C=C/c1ccc(F)cc1)NC(=S)N1CCOCC1 | i | i | -5.1 | i | i | 1.74
CCOc1ccc(NC(=S)N=Nc2c(O)[nH]c3ccccc23)cc1 | i | i | -3.5 | i | i | 4.38*
O=C(Nn1c(O)c(C=C2N=c3ccccc3=N2)sc1=S)c1cccc(Cl)c1 | i | i | 12.0* | i | i | ·
O=C(c1cnn2c(C(F)(F)F)cc(-c3cccs3)nc12)N1CCN(C(c2ccccc2)c2ccccc2)CC1 | i | 6* | -12.4 | i | i | -0.197
O=C(Cn1c(=O)oc2ccccc21)Nc1ccc(Br)cc1 | i | i | -0.8 | i | i | ·
COCCOC(=O)/C(=C/c1ccc(OC(=O)c2ccccc2)cc1)C(C)=O | i | i | -20.1 | i | 13* | -0.813
Brc1ccccc1-c1nc2c3ccccc3ncn2n1 | -9.43* | · | · | · | · | ·
CC(OC(=O)C1CCN(S(=O)(=O)c2ccc3c(c2)OCCO3)CC1)C(=O)NC1(C#N)CCCCC1 (stereo not given) | i | · | · | · | · | ·
C/C(=N\OCc1ccccc1C#N)c1cc2ccccc2o1 | i | i | -5.0 | -7.13* | i | ·
CCOC(=O)N1CCN(C(=O)C2CCN(C(=O)c3ccccc3C)CC2)CC1 | i | · | · | · | · | ·
